For experiment [1], the system named is L929. The experiment can be described thus: Cytotoxicity against mouse L929 cells assessed as reduction in cell viability after 5 days by MTT assay. Conditions: L929, 120 h. Format: functional, cell-based. An outline of the steps:
(§1)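 MTT viability assay run over 5 days on a panel of eight lines (L929, KB3.1, A431, A549, SKOV-3, PC-3, MCF-7, U2OS). IC50 values were derived.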
Background: Tetrazolium dyes change colour on reduction, which living cells bring about.

The next experiment has as its system KB 3-1. The experiment can be described thus: Cytotoxicity against human KB3-1 cells assessed as reduction in cell viability after 5 days by MTT assay. Format: functional, cell-based. Conditions: KB 3-1, 120 h. The gist of the method: as §1
The subject of a further experiment is A-431. In words: Cytotoxicity against human A431 cells assessed as reduction in cell viability after 5 days by MTT assay. Format: functional, cell-based. Conditions: A-431, 120 h. An outline of the steps: as §1
In a further experiment the test system is A549. The experiment can be described thus: Cytotoxicity against human A549 cells assessed as reduction in cell viability after 5 days by MTT assay. Format: functional, cell-based. Conditions: A549, 120 h. The gist of the method:
as §1

A further experiment relates to SK-OV-3. In words: Cytotoxicity against human SKOV3 cells assessed as reduction in cell viability after 5 days by MTT assay. The class given is functional, cell-based. The settings on record: SK-OV-3, 120 h. An outline of the steps:
as §1

A further experiment concerns PC-3. The experiment can be described thus: Cytotoxicity against human PC3 cells assessed as reduction in cell viability after 5 days by MTT assay. Format: functional, cell-based. Conditions: PC-3, 120 h. The gist of the method:
as §1

For a further experiment, the system named is MCF7. In words: Cytotoxicity against human MCF7 cells assessed as reduction in cell viability after 5 days by MTT assay. The settings on record: MCF7, 120 h. The class given is functional, cell-based. An outline of the steps:
as §1

Experiment [2] has as its system U2OS. In words: Cytotoxicity against human U2OS cells assessed as reduction in cell viability after 5 days by MTT assay. The class given is functional, cell-based. Conditions: 120 h. The gist of the method: as §1
In a further experiment the test system is Mucor plumbeus. The experiment can be described thus: Antifungal activity against Mucor plumbeus MUCL 49355 by serial dilution method. The class given is functional.
The subject of a further experiment is Aspergillus fumigatus. In words: Antifungal activity against Aspergillus fumigatus DSM 819 by serial dilution method. Format: functional.
The test system of a further experiment is Sclerotinia sclerotiorum. In words: Antifungal activity against Sclerotinia sclerotiorum DSM 1946 at 100 ug/disk after 5 days by disk diffusion assay. Conditions: DSM 1946, 120 h, read-out: IZ. Format: functional. An outline of the steps: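 Disk diffusion on YMG medium seeded with a mycelial suspension of the non-sporulating test fungus. Paper disks carried […] compound. Nystatin at 20 μg/disk was the positive control. Inhibition zone diameter (mm) was read after 5 days.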
(In agar diffusion tests the substance spreads into inoculated agar from a disc or well.)

In another experiment the test system is Micrococcus luteus. The experiment can be described thus: Antibacterial activity against Micrococcus luteus DSM 1790 by serial dilution method. The class given is functional, organism-based.
The next experiment deals with Bacillus subtilis. The experiment can be described thus: Antibacterial activity against Bacillus subtilis DSM 10 by serial dilution method. The class given is functional, organism-based.
Another experiment deals with Staphylococcus aureus. The experiment can be described thus: Antibacterial activity against Staphylococcus aureus DSM 346 by serial dilution method. The class given is functional, organism-based.
The test system of experiment [3] is Mycolicibacterium smegmatis. In words: Antibacterial activity against Mycobacterium smegmatis ATCC 700084 by serial dilution method. Format: functional, organism-based.
The next experiment deals with Escherichia coli. In words: Antibacterial activity against Escherichia coli DSM 498 by serial dilution method. Format: functional, organism-based.
A further experiment deals with Pseudomonas aeruginosa. The experiment can be described thus: Antibacterial activity against Pseudomonas aeruginosa PA14 by serial dilution method. Format: functional, organism-based.
The test system of experiment [4] is Chromobacterium violaceum. The experiment can be described thus: Antibacterial activity against Chromobacterium violaceum DSM 30191 by serial dilution method. Format: functional, organism-based.
The test system of a further experiment is Candida albicans. In words: Antifungal activity against Candida albicans DSM 1665 by serial dilution method. Format: functional, organism-based.
Another experiment concerns Rhodotorula glutinis. The experiment can be described thus: Antifungal activity against Rhodotorula glutinis DSM 10134 by serial dilution method. Format: functional, organism-based.
In a further experiment the test system is Wickerhamomyces anomalus. The experiment can be described thus: Antifungal activity against Pichia anomala DSM 6766 by serial dilution method. Format: functional, organism-based.
The test system of experiment [5] is Schizosaccharomyces pombe. The experiment can be described thus: Antifungal activity against Schizosaccharomyces pombe DSM 70572 by serial dilution method. The class given is functional, organism-based.
For the next experiment, the system named is Yamadazyma tenuis. The experiment can be described thus: Antifungal activity against Candida tenuis MUCL 29892 by serial dilution method. The class given is functional, organism-based.
A further experiment concerns Mucor hiemalis. The experiment can be described thus: Antifungal activity against Mucor hiemalis DSM 2656 by serial dilution method. Format: functional, organism-based.
Another experiment concerns Caenorhabditis elegans. In words: Nematicidal activity against Caenorhabditis elegans up to 100 ug/ml. Format: functional, organism-based.
In a further experiment the test system is Setaria italica. The experiment can be described thus: Phytotoxicity against Setaria italica assessed as inhibition of seedling germination at 100 ug/disk. The class given is functional, organism-based.
A further experiment has as its system Lepidium sativum. The experiment can be described thus: Phytotoxicity against Lepidium sativum assessed as inhibition of seedling germination at 100 ug/disk. Format: functional, organism-based.
The test system of experiment [6] is L929. The experiment can be described thus: Induction of nuclear fragmentation in mouse L929 cells at cytotoxic IC50 by DAPI staining based microscopic method. Format: functional, cell-based.
The subject of experiment [7] is U2OS. In words: Induction of morphological changes in human U2OS cells assessed as multipolar and duplicated spindle formation at 0.5 ug/ml after 24 hrs by DAPI staining based immunofluorescence microscopic method. Format: functional, cell-based. An outline of the steps: (§2)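 U2OS in DMEM (4.5 g/L glucose, 10% FBS), 37 °C, 7% CO2, seeded 3 × 10^4/well on fibronectin-coated coverslips and adhered 16 h. Treated 24 h at 0.25, 0.5, 2.5, 5 or 10 μg/mL (diluted from 1 mg/mL DMSO stock), DMSO control. Fixed in 4% PFA/PBS 20 min; anti-α-tubulin (DM1A), phalloidin-Alexa 488 and DNA stain; immunofluorescence imaging.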

The test system of experiment [8] is U2OS. The experiment can be described thus: Induction of morphological changes in human U2OS cells assessed as aberrantly sized cells with abnormal small nuclei formation at 0.5 ug/ml after 24 hrs by DAPI staining based immunofluorescence microscopic method. Format: functional, cell-based. The gist of the method: as §2
Experiment [9] relates to U2OS. The experiment can be described thus: Cell cycle arrest in human U2OS cells assessed as accumulation at sub-G1 phase at 5 to 10 ug/ml after 18 hrs by propidium iodide staining based flow cytometry. Format: functional. The gist of the method: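 U2OS were seeded at 7 × 10^5/well in six-well plates and exposed to 5 or 10 μg/mL for 18 h after spreading, with untreated and DMSO mock controls. Cells were trypsinized, fixed in 2% PFA/PBS, then in ice-cold methanol 30 min. Staining: anti-tubulin/anti-lamin antibodies plus RNase A and propidium iodide. Flow cytometry assigned G1, S, G2-M and sub-G1 by DNA content.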
Background: A flow cytometer gives signals particle by particle.

In experiment [10] the test system is U2OS. The experiment can be described thus: Induction of morphological changes in human U2OS cells at 0.5 ug/ml after 24 hrs by DAPI staining based immunofluorescence microscopic method.
In experiment [11] the test system is U2OS. The experiment can be described thus: Induction of apoptosis in human U2OS cells assessed as caspase-3/7 cleavage at 250 nM after 16 hrs by caspase-3/7 green reagent based flow cytometry (reference value: 8.04%). Format: functional.

In brackets after ≈: the same amount, converted by molar mass. Activity calls are given as the source filed them. The calls are words filed in the database; no cut-off is given here.

In general, IC50 refers to the concentration that gives 50% inhibition. The MIC is the lowest concentration found to suppress growth. `CC1=C(C[C@H](C)O)[C@H](/C=C(C)/C=C(C)/C=C/C(=O)O)[C@@H]2C(=C1)C[C@@H](C)C(=O)[C@H]2C`: the IC50 in the experiment on L929 [1] was 6.5 µM; in the experiment with KB 3-1, 6 µM; with A-431 it was 20.3 µM; in the experiment with A549, 60.3 µM; in the experiment with SK-OV-3, 22.6 µM; in the experiment on PC-3, 47.7 µM. Besides, the IC50 in the experiment on MCF7 was 24.3 µM; in the experiment with U2OS [2], 7.03 µM. The values for the MIC with Mucor plumbeus and with Aspergillus fumigatus were 150 µg/mL (≈ 376 µM) and 35.5 µg/mL (≈ 89.1 µM), respectively. In addition, the zone of inhibition at 100 µg/disc with Sclerotinia sclerotiorum worked out at 28 mm. In addition, the outcome (in the experiment with Micrococcus luteus; in the experiment on Bacillus subtilis; in the experiment with Staphylococcus aureus; in experiment [3]; in the experiment with Escherichia coli; with Pseudomonas aeruginosa) was inactive. The result (in experiment [4]; with Candida albicans; in the experiment with Rhodotorula glutinis; in the experiment with Wickerhamomyces anomalus; in [5]; with Yamadazyma tenuis) was inactive. Further, the result in the experiment on Mucor hiemalis, in the experiment with Caenorhabditis elegans, in the experiment with Setaria italica and in the experiment on Lepidium sativum was inactive. For the same molecule, the outcome with L929 [6], in the experiment on U2OS [7], in the experiment with U2OS [8], with U2OS [9] and in the experiment on U2OS [10] was Active.
On to `CN[C@@H]1C[C@H]2O[C@@](C)([C@@H]1OC)n1c3ccccc3c3c4c(c5c6ccccc6n2c5c31)C(=O)NC4` [STAUROSPORINE], for which, in the experiment with U2OS [11], the Activity came out at 22.6%.

The record behind these values is ChEMBL document CHEMBL4118027, “Preussilides A-F, Bicyclic Polyketides from the Endophytic Fungus Preussia similis with Antiproliferative Activity” (J Nat Prod, 2017).
